Experimental data taken from the EternaBench riboswitch data.

Columns and labels:
MS2 coat protein [1] = experiment: apparent Kd, MS2 coat protein; higher = weaker binding; RNA-MaP array; tryptophan 2.4 mM where present
Outline: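 SNAP-549-labelled MS2 coat protein, doubled from 0.7 or 1.5 nM to 3 µM, was titrated over designs transcribed by stalled E. coli RNA polymerase on Illumina sequencing-chip clusters. Titrations were run without and then with constant ligand in 100 mM Tris-HCl pH 7.5, 80 mM KCl, 4 mM MgCl2, BSA, DTT, yeast tRNA and Tween-20. The apparent Kd is the median of filtered per-cluster fits to green signal normalised to red-channel RNA signal and control-cluster median Fmax.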

MS2 coat protein [2] = experiment: apparent Kd, MS2 coat protein; higher = weaker binding; RNA-MaP array
Outline: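 Incubations were done at room temperature with fluorescently labeled MS2 coat protein at 1.5 nM to 3 μM and designed RNAs transcribed on an Illumina sequencing chip from sequenced DNA templates, with or without input ligand. Apparent Kd is the median of binding curves fitted for each cluster. Designs with fewer than 10 measured clusters were excluded.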

[3] = designed as: ON switch for tryptophan, no ligand
[4] = ligand present: tryptophan, designed as: ON switch for tryptophan
[5] = designed as: OFF switch for tryptophan, no ligand
[6] = ligand present: tryptophan, designed as: OFF switch for tryptophan
[7] = designed as: OFF switch for flavin mononucleotide, no ligand
[8] = ligand present: flavin mononucleotide, designed as: OFF switch for flavin mononucleotide
[9] = designed as: ON switch for flavin mononucleotide, no ligand
[10] = ligand present: flavin mononucleotide, designed as: ON switch for flavin mononucleotide

Row | Sequence | apparent Kd (MS2 coat protein [1]; [3]) [nM] | apparent Kd (MS2 coat protein [1]; [4]) [nM] | also measured
1 | UACCCAUGAGUUGGAAAAGCUCAUGGGUAUCGAGGACCGGUACGGCCGCCACUCGGCUGUACAUGAGGAUCACCCAUGUCAGGGU | 432 | 585 | –
2 | ACAUGAGGAUCACCCAUGUGUGUAAAUCCUCGAGGACCGGUACGGCCGCCACUCGAACGAGUGUAAGAUGAAUGUUACAUUCAUC | 105 | 38.3 | –
3 | GCAUCCUAGUCGGCCGCCACUGCAUGUAGUUUUGCUACAUGGAAACAUGAGGAUCACCCAUGUAGCAGGACCGGGACUAGGAUGC | 27.5 | 11.5 | –
4 | UGGUACUAGGCGGCCGCCACUGGGAGAUACAUGAGGAUCACCCAUGUUUAAUGCCGAGAGGCAACUAGGACCGGGCCUAGUACAU | 117 | 26.5 | –
5 | AUUCAUGAAAACAUGACAUGAGGAUCACUCCGAGGACCGGUACGGCCGCCACUCGCGAGGAGGCACAUGAGGAUCACCCAUGUUA | 114 | 82.8 | –
6 | GCUACAUGAGGAUCACCCAUGUAUGCGAGCCGAGGACCGGUACGGCCGCCACUCGCUUAACAUGAGGAUCACCCAUGUUGCUCGC | 24 | 14.8 | –
7 | GGCCAUGGAAACAUGGCGGCGGCAUAUGCGCGAGGACCGGUACGGCCGCCACUCGGGCAACAUGAGGAUCACCCAUGUUCCUCAU | – | – | apparent Kd (MS2 coat protein [1]; [5]): 211 nM; apparent Kd (MS2 coat protein [1]; [6]): 454 nM
8 | ACAUGAGGAUCACCCAUGUACGGUAUCAAUCGAGGACCGGUACGGCCGCCACUCGGAAAUAGAAGCGAUUAUUAGUGUUCUUUGU | 16.2 | 15.1 | –
9 | CCUAUGCAGUCGGCCGCCACUGAUAAAAUUAUUUUUACCUCAGAAACAUGAGGAUCACCCAUGUACAGGACCGGGACUGUAUAGG | – | – | apparent Kd (MS2 coat protein [1]; [5]): 18.1 nM; apparent Kd (MS2 coat protein [1]; [6]): 38.5 nM
10 | UCAGAUGAGGCGGCCGCCACUCGCGGAUAACGAUAGAUUAACAUGAGGAUCACCCAUGUGUCAUGGAGGACCGGGCCCAUGACAU | 27.9 | 23.7 | –
11 | UAUCGUCAGACGGCCGCCACUAGAACAUGAGGAUCACCCAUGUAAGUGGCUGGUUCAUGGGUGUCUAGGACCGGGUCUGACGAAU | – | – | apparent Kd (MS2 coat protein [1]; [5]): 17.2 nM; apparent Kd (MS2 coat protein [1]; [6]): 37.2 nM
12 | GUUGAGACCUCGGCCGCCACUCGCCAUGAGGAUCUCCCAUGUAACAUGAGGAUCACCCAUGUACUGAGGACCGGGAGGUCCUUGU | 12.4 | 21.6 | –
13 | GUAGCGACGACGGCCGCCACUCACACGAGAGGGUAGACCAACCUUCACAUGAGGAUCACCCAUGUGAGGACCGGGUUGUCGGUAC | – | – | apparent Kd (MS2 coat protein [1]; [5]): 24 nM; apparent Kd (MS2 coat protein [1]; [6]): 171 nM
14 | UAUCGUCAGACGGCCGCCACUAGAACAUGAGGAUCACCCAUGUAGGCGGCCGAUUCCUCAUUAACUAGGACCGGGUCUGACGAAU | – | – | apparent Kd (MS2 coat protein [1]; [5]): 8.13 nM; apparent Kd (MS2 coat protein [1]; [6]): 9.67 nM
15 | AAUGUAUGGCACAUGAGGAUCACCCAUGUGCGAGGACCGGUACGGCCGCCACUCGGUCCUGGGAUCUUACAACUAUACAUUAAUG | – | – | apparent Kd (MS2 coat protein [1]; [5]): 13.2 nM; apparent Kd (MS2 coat protein [1]; [6]): 27 nM
16 | GCGGACAUGAGGAUCACCCAUGUAAAUCCUCGAGGACCGGUACGGCCGCCACUCGAACGAGUGGCACGCGAGUGCGCACUCGCGU | 24.7 | 25.4 | –
17 | CUAUUUAUAGCGGCCGCCACUUACUCAUGAGGUAACAACAUGAGGAUCACCCAUGUUUGAGGAUCAAGGACCGGGCUAUGGAUAG | 26 | 20.1 | –
18 | GUGCUGGUAUCGGCCGCCACUGUAACAUGACAUCCCAGGGCCGACAUGAGGAUCACCCAUGUUAACAGGACCGGGAUAUCAACGA | – | – | apparent Kd (MS2 coat protein [1]; [5]): 14.2 nM; apparent Kd (MS2 coat protein [1]; [6]): 25.4 nM
19 | CGAUUUAAGACGGCCGCCACUAUUAAGUAACAAAAUAAACAUGAGGAUCACCCAUGUACAUGGGAUAGGACCGGGUCCAAUAUCG | 57.2 | 28.4 | –
20 | AUUUAUUAGACGGCCGCCACUUGAAAGCGACCUCAUAAAUGGGAACAUGAGGAUCACCCAUGUAAGAGGACCGGGUCUAGUAGAU | 104 | 300 | –
21 | AGGUGACAUGAGGAUCACCCAUGUGGCUUACGAGGACCGGUACGGCCGCCACUCGGUGUGACCUCCGCAUUCACAUAAUAAUCUU | 53.9 | 45.3 | –
22 | CUUGGCUGUGCGGCCGCCACUGGCUCAUCCUGCAUUACAUGAGGAUCACCCAUGUUGCGGCCUCCCAGGACCGGGCAUAGCCUGA | 253 | 139 | –

Row | Sequence | apparent Kd (MS2 coat protein [1]; [3]) [nM] | apparent Kd (MS2 coat protein [1]; [4]) [nM] | also measured
23 | GGGUACAUCACGGCCGCCACUCAUGUAAAUACAUGAGGAUCACCCAUGUCGAUGGAGACAUCGGAGAGGACCGGGUGAUGUACCG | 338 | 272 | –
24 | ACAUGAGGAUCACCCAUGUCAUGAGGUUCACGAGGACCGGUACGGCCGCCACUCGGGCUUCGGAUCACGGAUGUACAUGAUGAUC | 84 | 51.6 | –
25 | AAUGCCGGAUCGGCCGCCACUGGUUGGCUCUGUGUACAUGAGGAUCACCCAUGUCCAUCCCAAACCAGGACCGGGAUCUUUGUGU | 13.1 | 8.83 | –
26 | CGCCACUCGAGUGAUCCUCACGAGUGGCUACGAGGACCGGUACGGCCGCCACUCGAAUUAACAUGAGGAUCACCCAUGUAAUCCA | 86.3 | 62.5 | –
27 | GCCGCUGCCGCGGUGUGUGUGGGUGGGUGACGAGGACCGGUACGGCCGCCACUCGCGAUCGCACAUGAGGAUCACCCAUGUGUAA | – | – | apparent Kd (MS2 coat protein [1]; [5]): 15 nM; apparent Kd (MS2 coat protein [1]; [6]): 21.8 nM
28 | CCGUUCUCUGCGGCCGCCACUCAAGGAGCUACAUAGCUCCUAGACAUGAGGAUCACCCAUGUCGCGAGGACCGGGUAGAUUCUCC | 49.5 | 33.2 | –
29 | UACAUGAGGAUCACCCAUGUAUAACCGGUACGAGGACCGGUACGGCCGCCACUCGAAACAUGAGGAUCACCCAUGUGCUACUAUU | 34.5 | 35.6 | –
30 | ACAUGAGGAUCACCCAUGUACAUCACCCGACGAGGACCGGUACGGCCGCCACUCGGGUAUAUAUUUACAUCGGGUGAUUUUACGU | 16.7 | 18 | –
31 | ACUCGACCAUCAGCCAUUUGUGAAUCACGGCGAGGACCGGUACGGCCGCCACUCGACAUGAGGAUCACCCAUGUAAGACCGGUGU | – | – | apparent Kd (MS2 coat protein [1]; [5]): 25.8 nM; apparent Kd (MS2 coat protein [1]; [6]): 50.3 nM
32 | AAACAUGAGGAUCACCCAUGUUCUCCUGUCCGAGGACCGGUACGGCCGCCACUCGGUUCUCGGGAGGAUGGUCAAAGACUAUCCA | 13.7 | 13.6 | –
33 | AGUGUCGGAGCGGCCGCCACUAGCACAUCUGGUCGCCAUGGCAACAUGAGGAUCACCCAUGUUGCUAGGACCGGGCUCAAUAUUU | – | – | apparent Kd (MS2 coat protein [1]; [5]): 9.38 nM; apparent Kd (MS2 coat protein [1]; [6]): 10.7 nM
34 | AAUAGUCCUCGACAUGAGGAUCACCCAUGUCGAGGACCGGUACGGCCGCCACUCGACAUGAGGAUCACCCAUGUUGAGUGAUAAA | – | – | apparent Kd (MS2 coat protein [1]; [5]): 8.34 nM; apparent Kd (MS2 coat protein [1]; [6]): 7.72 nM
35 | GAGUAGAGGACGGCCGCCACUGAACAUGAGGAUCACCCAUGUCGUGAUCCGUUACCUAGGGUAGAUAGGACCGGGUCAUGUACUC | – | – | apparent Kd (MS2 coat protein [1]; [5]): 42.6 nM; apparent Kd (MS2 coat protein [1]; [6]): 42.5 nM
36 | ACAUGAGGAUCACCCAUGUGUGUAAGUCCUCGAGGACCGGUACGGCCGCCACUCGAUUGAGUGUAAGUUGAAUGUAACAUUCAAC | 16.7 | 13.8 | –
37 | UGGUAUGAAGGAUAUGACUAAGUUCACAUGAGGAUCACCCAUGUAACGUCCUCGACAUGUUCAGAAGGUCAGGCGA | – | – | apparent Kd (MS2 coat protein [2]; [7]): 11.7 nM; apparent Kd (MS2 coat protein [2]; [8]): 11.4 nM
38 | ACACAUGAGGAUCACCCAUGUAGAUAUGGGCUCACUAUCACUAGAAGGACUUUGCUCUCUUGGAAGUAGGAUAUAGUACGCUGG | – | – | apparent Kd (MS2 coat protein [2]; [7]): 163 nM; apparent Kd (MS2 coat protein [2]; [8]): 134 nM
39 | ACAUGAGGAUCACCCAUGUACCAAGAACAUUGAUGCCUCCGAGAGGAUAUUUGCGGUAUAACACUAAAGAAGGCUCUACAAGUA | – | – | apparent Kd (MS2 coat protein [2]; [7]): 7.95 nM; apparent Kd (MS2 coat protein [2]; [8]): 7.31 nM
40 | AAAAGACAUGAGGAUCACCCAUGUAGAGAUACCAGAUGCAUGGACAUCCCUUGGCAGCUCGUCACUUUCUAUAUUUUCCAGACGC | – | – | apparent Kd (MS2 coat protein [2]; designed as: ON switch for theophylline, no ligand): 46.9 nM; apparent Kd (MS2 coat protein [2]; ligand present: theophylline, designed as: ON switch for theophylline): 21.9 nM
41 | UAGAAGAACAUGCGGGCUCCGGACGGUGAUACCAGAUCGAAAAGGAUCCCUUGGCAGCACUGCACAUGAGGAUCACCCAUGUGCA | – | – | apparent Kd (MS2 coat protein [2]; designed as: OFF switch for theophylline, no ligand): 9.2 nM; apparent Kd (MS2 coat protein [2]; ligand present: theophylline, designed as: OFF switch for theophylline): 15.8 nM
42 | CCGUGGCAUCAACAGGAUAUGCUAUCAAAGACAUGAGGAUCACCCAUGUGGGUAUAUUACUUCCGGCAGAAGGGUUUAAGGGUUAC | – | – | apparent Kd (MS2 coat protein [2]; [9]): 36.6 nM; apparent Kd (MS2 coat protein [2]; [10]): 28.9 nM
43 | ACCUAGAGAUAGAAGGUUUAUAUGACCCUACAUGAGGAUCACCCAUGUUGUGGUAUUAUUCGUGAAAAGGAUAUAUCCCGUGAC | – | – | apparent Kd (MS2 coat protein [2]; [9]): 7.6 nM; apparent Kd (MS2 coat protein [2]; [10]): 7.52 nM
44 | CGAACGGGCCACACUACAUGAGGAUCACCCAUGUUCGAAGAUAGAAGGUGUAGCUGGCCUCGUUACAAGGAUAUAUCUUAUACC | – | – | apparent Kd (MS2 coat protein [2]; [7]): 29.2 nM; apparent Kd (MS2 coat protein [2]; [8]): 27.4 nM
